Laboratory results taken from ChEMBL document CHEMBL5055631, “Antitumor properties of novel sesquiterpene lactone analogs as NFκB inhibitors that bind to the IKKβ ubiquitin-like domain (ULD)” (Eur J Med Chem, 2021).

Tests used:
Assay type in all cases: functional
RPMI-8226 = assay: Anticancer activity against human RPMI-8226 cells assessed as cell growth inhibition incubated for 48 hrs by SRB method
SR = assay: Anticancer activity against human SR cells assessed as cell growth inhibition incubated for 48 hrs by SRB method
Method in brief: (§1)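 NCI-60 panel (DTP). Cells in RPMI 1640 with 5% FBS, 2 mM L-glutamine, seeded at 5,000–40,000 per well by doubling time and preincubated 24 h at 37 °C, 5% CO2. Time-zero plates TCA-fixed. DMSO stocks diluted in medium with gentamicin, tested at 100 μM, 10 μM, 1 μM, 0.1 μM and 10 nM for 48 h. Cells fixed with cold TCA, stained with SRB, absorbance read at 515 nm.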

EKVX = assay: Anticancer activity against human EKVX cells assessed as cell growth inhibition incubated for 48 hrs by SRB method; method in brief: as §1
MOLT-4 = assay: Anticancer activity against human MOLT-4 assessed as cell growth inhibition incubated for 48 hrs by SRB method
HOP-92 = assay: Anticancer activity against human HOP-92 cells assessed as cell growth inhibition incubated for 48 hrs by SRB method
K562 = assay: Anticancer activity against human K562 cells assessed as cell growth inhibition incubated for 48 hrs by SRB method
NCI-H23 = assay: Anticancer activity against human NCI-H23 cells assessed as cell growth inhibition incubated for 48 hrs by SRB method; method in brief: as §1
NCI-H460 = assay: Anticancer activity against human NCI-H460 cells assessed as cell growth inhibition incubated for 48 hrs by SRB method; method in brief: as §1
NCI-H522 = assay: Anticancer activity against human NCI-H522 cells assessed as cell growth inhibition incubated for 48 hrs by SRB method
COLO 205 = assay: Anticancer activity against human COLO 205 cells assessed as cell growth inhibition incubated for 48 hrs by SRB method
HCT-116 = assay: Anticancer activity against human HCT-116 cells assessed as cell growth inhibition incubated for 48 hrs by SRB method; method in brief: as §1
HCT-15 = assay: Anticancer activity against human HCT-15 cells assessed as cell growth inhibition incubated for 48 hrs by SRB method; method in brief: as §1
HT-29 = assay: Anticancer activity against human HT29 cells assessed as cell growth inhibition incubated for 48 hrs by SRB method; method in brief: as §1
KM12 = assay: Anticancer activity against human KM12 cells assessed as cell growth inhibition incubated for 48 hrs by SRB method; method in brief: as §1
SF-268 = assay: Anticancer activity against human SF-268 cells assessed as cell growth inhibition incubated for 48 hrs by SRB method; method in brief: as §1
SF-295 = assay: Anticancer activity against human SF-295 cells assessed as cell growth inhibition incubated for 48 hrs by SRB method; method in brief: as §1
SF-539 = assay: Anticancer activity against human SF-539 cells assessed as cell growth inhibition incubated for 48 hrs by SRB method
U-251 = assay: Anticancer activity against human U-251 cells assessed as cell growth inhibition incubated for 48 hrs by SRB method
Method in brief: (§2)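 NCI-60 panel, SRB assay. Cells grown in RPMI 1640 with 5% FBS and 2 mM L-glutamine, seeded at 5,000–40,000 cells/well depending on doubling time, and preincubated 24 h at 37 °C with 5% CO2. Time-zero plates were TCA-fixed. Compounds came from DMSO stocks and were tested at 100 μM, 10 μM, 1 μM, 0.1 μM and 10 nM for 48 h. Cells were fixed with cold TCA and stained with 0.4% SRB, and the dye was solubilized in 10 mM Tris base with A515 read.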

LOX IMVI = assay: Anticancer activity against human LOX IMVI cells assessed as cell growth inhibition incubated for 48 hrs by SRB method
Malme-3M = assay: Anticancer activity against human MALME-3M cells assessed as cell growth inhibition incubated for 48 hrs by SRB method
M14 = assay: Anticancer activity against human M14 cells assessed as cell growth inhibition incubated for 48 hrs by SRB method; method in brief: as §1
SK-MEL-28 = assay: Anticancer activity against human SK-MEL-28 cells assessed as cell growth inhibition incubated for 48 hrs by SRB method; method in brief: as §1
UACC-62 = assay: Anticancer activity against human UACC-62 cells assessed as cell growth inhibition incubated for 48 hrs by SRB method; method in brief: as §2
IGROV-1 = assay: Anticancer activity against human IGROV-1 cells assessed as cell growth inhibition incubated for 48 hrs by SRB method; method in brief: as §1
OVCAR-4 = assay: Anticancer activity against human OVCAR-4 cells assessed as cell growth inhibition incubated for 48 hrs by SRB method
OVCAR-5 = assay: Anticancer activity against human OVCAR-5 cells assessed as cell growth inhibition incubated for 48 hrs by SRB method
OVCAR-8 = assay: Anticancer activity against human OVCAR-8 cells assessed as cell growth inhibition incubated for 48 hrs by SRB method; method in brief: as §1
NCI/ADR-RES = assay: Anticancer activity against human NCI/ADR-RES cells assessed as cell growth inhibition incubated for 48 hrs by SRB method; method in brief: as §1
786-0 = assay: Anticancer activity against human 786-0 cells assessed as cell growth inhibition incubated for 48 hrs by SRB method; method in brief: as §1
A498 = assay: Anticancer activity against human A498 cells assessed as cell growth inhibition incubated for 48 hrs by SRB method; method in brief: as §1
ACHN = assay: Anticancer activity against human ACHN cells assessed as cell growth inhibition incubated for 48 hrs by SRB method; method in brief: as §1
CAKI-1 = assay: Anticancer activity against human CAKI-1 cells assessed as cell growth inhibition incubated for 48 hrs by SRB method; method in brief: as §1
TK-10 = assay: Anticancer activity against human TK-10 cells assessed as cell growth inhibition incubated for 48 hrs by SRB method; method in brief: as §2
UO-31 = assay: Anticancer activity against human UO-31 cells assessed as cell growth inhibition incubated for 48 hrs by SRB method
Method in brief: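 NCI-60 panel, SRB assay. Time-zero plates were TCA-fixed. Compounds came from DMSO stocks and were tested at 100 μM, 10 μM, 1 μM, 0.1 μM and 10 nM for 48 h. Cells were fixed with cold TCA and stained with 0.4% SRB, and the dye was solubilized in 10 mM Tris base with A515 read.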

PC-3 = assay: Anticancer activity against human PC-3 cells assessed as cell growth inhibition incubated for 48 hrs by SRB method; method in brief: as §1
DU-145 = assay: Anticancer activity against human DU-145 cells assessed as cell growth inhibition incubated for 48 hrs by SRB method; method in brief: as §1
MCF7 = assay: Anticancer activity against human MCF7 cells assessed as cell growth inhibition incubated for 48 hrs by SRB method; method in brief: as §1
MDA-MB-231 = assay: Anticancer activity against human MDA-MB-231 cells assessed as cell growth inhibition incubated for 48 hrs by SRB method; method in brief: as §1
[1] = Anticancer activity against human HS 578T cells assessed as cell growth inhibition incubated for 48 hrs by SRB method
BT-549 = assay: Anticancer activity against human BT-549 cells assessed as cell growth inhibition incubated for 48 hrs by SRB method; method in brief: as §1
T47D = assay: Anticancer activity against human T47D cells assessed as cell growth inhibition incubated for 48 hrs by SRB method; method in brief: as §1

For C=C1C(=O)O[C@H]2[C@H]1CC/C(COC(=O)NCc1cc(OC)cc(OC)c1)=C\CC[C@@]1(C)O[C@@H]21, which GI50 (RPMI-8226) is on record?
Its GI50 is 1800 nM.

What about the GI50 (SR) of the same compound?
Its GI50 is 320 nM.

What about the GI50 (EKVX) of the same compound?
The GI50 was 2060 nM.

What about the GI50 (MOLT-4) of the same compound?
Its GI50 is 2000 nM.

And the GI50 (HOP-92)?
The GI50 was 1420 nM.

What about the GI50 (K562) of the same compound?
Its GI50 is 1570 nM.

And the GI50 (NCI-H23)?
Its GI50 is 1840 nM.

What about the GI50 (NCI-H460) of the same compound?
Its GI50 is 3010 nM.

What about the GI50 (NCI-H522) of the same compound?
The GI50 was 340 nM.

And the GI50 (COLO 205)?
The GI50 was 1350 nM.

What about the GI50 (HCT-116) of the same compound?
The GI50 was 770 nM.

What about the GI50 (HCT-15) of the same compound?
Its GI50 is 770 nM.

And the GI50 (HT-29)?
Its GI50 is 1200 nM.

What about the GI50 (KM12) of the same compound?
Its GI50 is 2800 nM.

What about the GI50 (SF-268) of the same compound?
Its GI50 is 2460 nM.

What about the GI50 (SF-295) of the same compound?
Its GI50 is 7780 nM.

What about the GI50 (SF-539) of the same compound?
Its GI50 is 1540 nM.

What about the GI50 (U-251) of the same compound?
Its GI50 is 3160 nM.

What about the GI50 (LOX IMVI) of the same compound?
The GI50 was 540 nM.

And the GI50 (Malme-3M)?
Its GI50 is 1860 nM.

And the GI50 (M14)?
The GI50 was 1640 nM.

And the GI50 (SK-MEL-28)?
The GI50 was 1660 nM.

What about the GI50 (UACC-62) of the same compound?
The GI50 was 1200 nM.

What about the GI50 (IGROV-1) of the same compound?
Its GI50 is 1540 nM.

What about the GI50 (OVCAR-4) of the same compound?
The GI50 was 2120 nM.

And the GI50 (OVCAR-5)?
The GI50 was 1010 nM.

What about the GI50 (OVCAR-8) of the same compound?
Its GI50 is 1700 nM.

And the GI50 (NCI/ADR-RES)?
The GI50 was 1820 nM.

What about the GI50 (786-0) of the same compound?
The GI50 was 1600 nM.

What about the GI50 (A498) of the same compound?
Its GI50 is 2980 nM.

What about the GI50 (ACHN) of the same compound?
The GI50 was 1700 nM.

And the GI50 (CAKI-1)?
Its GI50 is 2110 nM.

And the GI50 (TK-10)?
The GI50 was 1590 nM.

And the GI50 (UO-31)?
The GI50 was 680 nM.

And the GI50 (PC-3)?
The GI50 was 1660 nM.

What about the GI50 (DU-145) of the same compound?
The GI50 was 1510 nM.

What about the GI50 (MCF7) of the same compound?
The GI50 was 2720 nM.

And the GI50 (MDA-MB-231)?
The GI50 was 720 nM.

What about the GI50 [1] of the same compound?
The GI50 was 580 nM.

And the GI50 (BT-549)?
Its GI50 is 1610 nM.

And the GI50 (T47D)?
Its GI50 is 4120 nM.

What does the source list for C=C1C(=O)O[C@H]2[C@H]1CC/C(COC(=O)NCc1ccccc1OC)=C\CC[C@@]1(C)O[C@@H]21?
GI50 (RPMI-8226): 1770 nM; GI50 (SR): 670 nM; GI50 (EKVX): 1980 nM; GI50 (MOLT-4): 2530 nM; GI50 (HOP-92): 1490 nM; GI50 (K562): 820 nM; GI50 (NCI-H23): 1740 nM; GI50 (NCI-H460): 3730 nM; GI50 (NCI-H522): 350 nM; GI50 (COLO 205): 1750 nM; GI50 (HCT-116): 540 nM; GI50 (HCT-15): 1040 nM; GI50 (HT-29): 1220 nM; GI50 (KM12): 3530 nM; GI50 (SF-268): 2200 nM; GI50 (SF-295): 5020 nM; GI50 (SF-539): 1530 nM; GI50 (U-251): 2200 nM; GI50 (LOX IMVI): 1430 nM; GI50 (Malme-3M): 1890 nM; GI50 (M14): 1100 nM; GI50 (SK-MEL-28): 1710 nM; GI50 (UACC-62): 1840 nM; GI50 (IGROV-1): 1480 nM; GI50 (OVCAR-4): 1570 nM; GI50 (OVCAR-5): 870 nM; GI50 (OVCAR-8): 1780 nM; GI50 (NCI/ADR-RES): 2290 nM; GI50 (786-0): 2450 nM; GI50 (A498): 2260 nM; GI50 (ACHN): 1160 nM; GI50 (CAKI-1): 3230 nM; GI50 (TK-10): 1380 nM; GI50 (UO-31): 1040 nM; GI50 (PC-3): 1790 nM; GI50 (DU-145): 1680 nM; GI50 (MCF7): 3130 nM; GI50 (MDA-MB-231): 690 nM; GI50 [1]: 490 nM; GI50 (BT-549): 1470 nM; GI50 (T47D): 3400 nM
